# Source: PubChem BioAssay
# STAT1 inh: reduces IFN-gamma driven STAT1 reporter signal; NIH 3T3 STAT1-luciferase reporter, luminescence; inhibition, % at 5.5 µM; 200,000 compounds, 0.35% hits; AID 920;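 active = inhibition above a set limit, the mean inhibition across all tested compounds plus 3 SD, cut at about 34% in these data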;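 note: 0% = IFN-gamma with DMSO and 100% = IFN-gamma with 300 µM nifuroxazide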
# STAT1 activator: activators of IFN-gamma induced STAT1 signaling; NIH 3T3 STAT1-luciferase reporter, luminescence; 100% = IFN-gamma alone, no compound; activation (% of control), % at 5.5 µM; 200,000 compounds, 2.6% hits; AID 932;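 active = activation above the screen-wide mean activation plus 3 SD, cut at about 130% in these data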;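 note: raw ratio to IFN-gamma control signal so 100% means no change and 0% no light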
# STAT3 act: activators of IL-6 induced STAT3 signaling; U3A cells, IL-6 STAT3-luciferase reporter, luminescence; 100% = signal with IL-6 EC80 alone; activation (% of control), % at 5.6 µM; 190,000 compounds, 0.91% hits;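 active = activation above the screen-wide mean of compound activation plus 3 SD, cut at about 130% in these data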;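 note: 0% = background luminescence of wells with medium and substrate only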
#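 Material: STAT3-luciferase reporter U3A cells; Probe or stimulus: IL-6 (33 ng/mL); Incubation: compound pre-incubation 1 h before IL-6, then 6 h stimulation at 37 °C; Technique: luminescence from STAT3-driven luciferase reporter; Evaluation: % activation versus median of IL-6-stimulated wells; Controls: IL-6-only high control.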
# STAT3 blocker: STAT3 signaling inhibition; inhibition, % at 5.5 µM; U3A cells, IL-6 STAT3-luciferase reporter, luminescence; host cell line lacks STAT1; 190,000 compounds, 0.89% hits;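 active = inhibition above the mean inhibition across all screened compounds plus 3 SD, cut at about 44% in these data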;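 note: 0% = DMSO only wells and 100% = 100 µM nifuroxazide control wells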
# STAT1 activ conf: STAT1 activation, confirmation assay; AID 1262; activation (% of control), % at 5.7 µM; shares compounds with STAT1 activator; 1,200 compounds, 97% hits; NIH 3T3 STAT1-luciferase reporter, IFN-gamma potentiation, luminescence; 100% = IFN-gamma EC80 alone, no compound;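 active = activation above a set limit carried over from the earlier primary STAT1 screen, cut at about 140% in these data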;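 note: simple ratio to median IFN-gamma plus DMSO wells so 0% means no light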
# NFkB act STAT1ct: NF-kappaB activation in STAT1 activator counter-screen | activation (% of control), % at 5.7 µM | shares compounds with STAT1 activator | AID 1306 | HEK293T NF-kB luciferase reporter, TNF-alpha stimulated, luminescence; 100% = TNF-alpha with vehicle only | 1,200 compounds, 43% hits;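 active = activation above the mean of solvent-only control wells plus 3 SD, set per campaign, cut at about 130% in these data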;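 note: TNF-alpha given at a submaximal dose yielding about 80% of full reporter signal; values are well signal over median control so 100% means no change and 0% no light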
# STAT3 act STAT1c: counter-screen for STAT1 activators: human STAT3 activation; shares compounds with STAT1 activator; U3A cells STAT3-luciferase reporter, IL-6, luminescence; cells lack STAT1; 100 = IL-6 alone, no compound effect; activation (% of control), % at 5.7 µM; 1,200 compounds, 46% hits;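 active = activation above the solvent-only control well mean plus 3 SD, set per plate batch, cut at about 110% in these data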;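 note: 0% = no luminescence and 100% = median IL-6 plus DMSO wells; higher means more STAT3 reporter activation so hits are non-selective activators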
# * hit, by the source's call; . = no result given. Rows were chosen to be rich in hits. Some 4.3% of all compounds tested hit in one or more screens of this group.
SMILES,STAT1 inh,STAT1 activator,STAT3 act,STAT3 blocker,STAT1 activ conf,NFkB act STAT1ct,STAT3 act STAT1c
COc1ccc(-c2csc(-c3ccc(C(=O)O)cc3)n2)cc1,-91.0,182.1*,105.6,6.0,242.0*,146.0*,144.2*
c1ccc(-c2cn3nc(-c4ccccc4)cnc3n2)cc1,-59.9,154.7*,90.9,9.4,212.1*,124.2,104.6
NC(=O)c1c(NC(=O)COC(=O)c2ccc(S(=O)(=O)Nc3ccccc3)cc2)sc2c1CCCC2,3.6,96.3,90.9,14.8,.,.,.
CN(C)S(=O)(=O)c1cccc(-c2cn3cc(Cl)ccc3n2)c1,-12.9,111.9,98.4,-1.1,.,.,.
c1ccc2c(c1)oc1c(Nc3ccc(CN4CCOCC4)cc3)ncnc12,-63.2,157.8*,103.2,0.0,207.4*,135.4*,115.4*
Cc1ccc(C(=O)Nc2ccc(SC(F)F)cc2)s1,-79.5,173.2*,102.3,-0.4,204.7*,140.7*,98.0
Cn1ncc(Cl)c1C(=O)N1CCCc2ccccc21,2.0,98.1,99.1,1.4,.,.,.
Cc1cc(C)c(NC(=O)COc2ccccc2C(=O)Nc2ccc3c(c2)oc2ccccc23)c(C)c1,0.2,99.8,102.5,-2.8,.,.,.
COc1ccc(N/C(C)=C/C(=O)c2ccccc2)cc1,-20.9,118.5,100.3,3.6,.,.,.
O=C(Nc1ccc2c(c1)CCC2)c1ccccc1,-89.2,181.2*,83.7,16.0,237.2*,131.7,101.7
O=C(O)c1ccc(N/N=C/c2ccc(-c3ccccc3)cc2)cc1,-134.8,220.5*,92.5,16.5,320.6*,162.0*,105.6
CCOC(=O)c1cnc2c(-c3ccccc3)c(C)nn2c1N,-15.2,112.8,90.8,11.0,.,.,.
CC(=O)C(/C=N/c1cc(-c2ccc(C)cc2)nn1-c1ccccc1)=C(\C)O,-66.4,159.0*,104.5,-8.0,160.7*,126.9,94.3
C/C(=N\NC(=O)c1cccs1)C(C)(C)C,-66.6,158.5*,107.5,-6.0,116.7,110.0,113.0*
NC(=O)COc1cccc2cccnc12,2.6,97.6,97.0,3.8,.,.,.
COc1ccc(C(=O)c2oc3ccc(OC)cc3c2N)cc1,-58.9,151.0*,98.4,1.1,138.7*,147.8*,111.0*
COc1cc(SC)ccc1C(=O)NCCc1ccccc1,-68.5,161.2*,111.2,-10.5,168.6*,122.5,144.4*
CCn1c(NC(C)=O)nc2ccccc21,2.3,100.7,101.5,-0.3,.,.,.
CCc1ccc(C2=NN(C(C)=O)C(c3ccco3)C2)cc1 (stereo unspecified),-69.3,159.9*,107.2,-3.7,177.9*,132.8,123.4*
CC(CNC(=O)CC(C)(C)C)NC(=O)CC(C)(C)C (stereo unspecified),-3.0,102.8,109.8,-9.2,.,.,.
COc1ccc(OCC(=O)NNC(=O)C(=O)N2CCCC2)cc1,12.0,89.3,99.9,1.0,.,.,.
CC(=O)c1ccc(NC(=O)c2cnsn2)cc1,-17.6,114.3,89.6,14.4,.,.,.
O=C(N/N=C/C(Cl)=C/c1ccccc1)c1ccco1,-61.4,156.4*,94.1,9.3,185.5*,133.7*,109.2
O=c1c2ccccc2nnn1CSc1ccccc1,-71.8,165.2*,77.9,25.0,192.4*,109.1,99.8
COc1ccc(Oc2ccc3c(C(F)(F)F)cc(C(F)(F)F)nc3n2)cc1,0.5,99.5,99.2,7.0,.,.,.
SMILES,STAT1 inh,STAT1 activator,STAT3 act,STAT3 blocker,STAT1 activ conf,NFkB act STAT1ct,STAT3 act STAT1c
O=C(Nc1ccc(NC(=O)C23CC4CC(CC(C4)C2)C3)cn1)c1ccco1,-93.0,185.2*,108.3,-7.7,221.7*,141.7*,122.6*
COc1ccc(NC(=S)Nc2ccc3nccnc3c2)cc1,-58.8,153.3*,99.2,6.2,141.1*,109.3,98.5
O=C(CSc1nc2ccccc2o1)Nc1nc2ccccc2s1,-8.1,107.5,130.5,-31.2,.,.,.
Cc1occc1C(=O)Nc1ccc2c(c1)CCC2,-61.2,156.5*,96.2,4.0,176.1*,130.2,108.8
CN1c2ccccc2C(=O)NC1c1ccc(Cl)cc1 (stereo unspecified),5.8,93.4,93.5,15.1,.,.,.
CCN(CC)c1ccc(NC(=O)c2cccc(C)c2OC)c(C)c1,-57.4,152.5*,96.9,9.2,175.4*,137.0*,105.6
CCS(=O)(=O)N1CCN=C1SCc1cccnc1,-11.3,108.3,103.7,2.3,.,.,.
O=C(/C=C/c1cccc(F)c1)Nc1nccs1,-55.0,150.9*,96.2,11.8,175.0*,136.8*,111.6*
O=C(O)c1ccc(/C=N/Nc2ccc(C(F)(F)F)cn2)cc1,-59.2,154.8*,102.4,4.9,210.1*,129.1,124.3*
CCCN1CNC(=S)N(c2ccccc2OCC)C1,-7.0,106.1,108.5,-10.1,.,.,.
O=C(N/N=C/C=C/c1ccccc1)c1cccs1,-60.9,156.7*,89.1,17.6,165.2*,137.0*,99.0
Cc1ccc2c(c1)-c1nc3ccccc3cc1C2=NC1CCCCC1,-79.6,172.5*,98.7,-3.5,201.1*,131.2,123.1*
S=C(Nc1ccccn1)c1ccccn1,-57.9,153.0*,87.7,16.7,178.0*,124.5,112.0*
COc1cc(SC)ccc1C(=O)Nc1ccc(C)cc1C,-59.6,153.3*,104.3,-2.5,188.7*,131.0,105.8
O=C(/C=C/c1cccc(F)c1)N1CCc2ccccc21,-112.9,199.0*,85.4,17.8,238.3*,117.2,98.6
O=C(Cc1nc(=O)c2ccccc2s1)Nc1ccccc1,-63.4,156.8*,102.7,4.5,273.5*,144.9*,121.8*
Brc1ccc2nc(-c3c[nH]c4ccccc34)cn2c1,-106.8,194.0*,98.5,3.6,286.9*,143.2*,113.4*
CC1=C(C(=O)N2CCOCC2)C(c2c(F)cccc2F)NC(=O)N1 (stereo unspecified),3.9,96.6,103.3,5.7,.,.,.
CCCOC(=O)c1ccc(-c2ccc(C=O)o2)cc1,-70.2,162.5*,111.8,-15.8,217.0*,132.2,103.9
CS(=O)(=O)N1CCc2cc(-c3csc(NC(=O)C(c4ccccc4)c4ccccc4)n3)ccc21,-11.0,110.2,78.2,30.3,.,.,.
COC(=O)c1ccccc1NC(=S)N1CCN(c2ccc(OC)cc2)CC1,5.3,93.9,102.7,4.8,.,.,.
Cc1ccc(CNc2ccc3c(c2)ncn3C(C)(C)C)cc1,-76.0,167.1*,110.1,-2.1,198.4*,134.8*,128.2*
CCCCn1[nH]c(-c2ccccc2)cc1=O,11.0,90.3,96.8,6.6,.,.,.
COc1ccc(N2CCN(C(=S)NC(C)c3ccccc3)CC2)cc1 (stereo unspecified),3.8,95.9,104.8,6.8,.,.,.
